Nine compounds from ChEMBL document CHEMBL1770108, “Design and synthesis of substituted N-(1,3-diphenyl-1H-pyrazol-5-yl)benzamides as positive allosteric modulators of the metabotropic glutamate receptor subtype 5” (Bioorg Med Chem Lett, 2011) can be followed below.

The target of test [1] is Metabotropic glutamate receptor 5 (Rattus norvegicus) (UniProt P31424). Description: Agonist activity at rat mGluR5 expressed in HEK293T cells assessed as increase of glutamate-induced calcium flux by calcium fluorescence assay relative to control. It is filed as functional, cell-based. Conditions: HEK-293T. In outline:
(§1)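 Rat mGluR5-expressing cells loaded with a calcium-sensitive fluorescent dye receive vehicle or test compound. After 2.5 min, an EC20 concentration of glutamate is added, then an EC80 concentration 1 min later. This triple-add protocol allows simultaneous detection of agonist, potentiator and antagonist activity. Intracellular calcium release is read kinetically in every well by an imaging plate reader.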
On the technique in general: A change in cytosolic calcium serves as a functional read-out for many receptors and channels.

In test [2] the target is T1, Metabotropic glutamate receptor 5 (Rattus norvegicus, UniProt P31424). Description: Displacement of [3H]-MPEP from mGluR5 in rat brain. It is filed as tissue-based. In short, it runs like this: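 Radioligand displacement binding using [3H]MPEP on rat brain membranes.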
T1 sequence (P31424 whole entry): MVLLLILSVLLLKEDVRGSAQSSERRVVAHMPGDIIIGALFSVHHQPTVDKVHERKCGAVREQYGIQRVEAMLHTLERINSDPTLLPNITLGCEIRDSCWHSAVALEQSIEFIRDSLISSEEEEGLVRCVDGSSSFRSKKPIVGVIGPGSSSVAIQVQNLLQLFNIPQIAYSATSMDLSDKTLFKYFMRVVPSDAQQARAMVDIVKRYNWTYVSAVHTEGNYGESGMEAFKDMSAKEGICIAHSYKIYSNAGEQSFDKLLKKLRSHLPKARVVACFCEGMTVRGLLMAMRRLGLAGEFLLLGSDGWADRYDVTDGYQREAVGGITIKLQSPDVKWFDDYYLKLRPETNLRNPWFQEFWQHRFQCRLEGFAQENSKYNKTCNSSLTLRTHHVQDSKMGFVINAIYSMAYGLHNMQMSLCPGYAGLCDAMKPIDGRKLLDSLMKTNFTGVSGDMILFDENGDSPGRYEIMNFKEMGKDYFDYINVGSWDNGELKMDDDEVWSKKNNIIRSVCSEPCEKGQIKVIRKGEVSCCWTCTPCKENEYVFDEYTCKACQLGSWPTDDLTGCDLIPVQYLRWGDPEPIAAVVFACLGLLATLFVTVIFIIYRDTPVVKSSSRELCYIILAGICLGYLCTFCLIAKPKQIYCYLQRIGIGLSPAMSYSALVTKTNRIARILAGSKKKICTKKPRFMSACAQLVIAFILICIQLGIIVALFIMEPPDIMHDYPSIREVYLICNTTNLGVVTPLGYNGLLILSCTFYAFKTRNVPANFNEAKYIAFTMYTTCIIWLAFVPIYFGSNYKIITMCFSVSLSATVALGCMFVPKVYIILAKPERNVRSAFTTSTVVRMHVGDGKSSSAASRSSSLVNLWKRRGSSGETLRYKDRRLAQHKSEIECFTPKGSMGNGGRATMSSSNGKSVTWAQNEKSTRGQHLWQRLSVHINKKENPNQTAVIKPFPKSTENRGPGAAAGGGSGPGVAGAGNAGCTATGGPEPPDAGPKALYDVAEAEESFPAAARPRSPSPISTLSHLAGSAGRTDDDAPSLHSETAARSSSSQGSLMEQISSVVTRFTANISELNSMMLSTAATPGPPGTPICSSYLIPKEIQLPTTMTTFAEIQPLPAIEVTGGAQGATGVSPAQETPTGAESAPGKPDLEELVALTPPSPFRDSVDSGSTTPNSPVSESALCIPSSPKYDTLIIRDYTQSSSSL
Background: Displacement assays read how much labelled ligand stays bound in the presence of the test substance.

Test [3] addresses T1, Metabotropic glutamate receptor 5. The test can be described thus: Agonist activity at rat mGluR5 expressed in HEK293T cells assessed as effect on glutamate-induced calcium flux by calcium fluorescence assay. It is filed as functional, cell-based, HEK-293T. In outline: as §1
Test [4] shares this target. Description: Antagonist activity at rat mGluR5 expressed in HEK293T cells assessed as inhibition of glutamate-induced calcium flux by calcium fluorescence assay. Format: functional, cell-based, HEK-293T. In short, it runs like this:
as §1

Sequence of Metabotropic glutamate receptor 5 (Rattus norvegicus) (P31424 21-1203 limits assumed): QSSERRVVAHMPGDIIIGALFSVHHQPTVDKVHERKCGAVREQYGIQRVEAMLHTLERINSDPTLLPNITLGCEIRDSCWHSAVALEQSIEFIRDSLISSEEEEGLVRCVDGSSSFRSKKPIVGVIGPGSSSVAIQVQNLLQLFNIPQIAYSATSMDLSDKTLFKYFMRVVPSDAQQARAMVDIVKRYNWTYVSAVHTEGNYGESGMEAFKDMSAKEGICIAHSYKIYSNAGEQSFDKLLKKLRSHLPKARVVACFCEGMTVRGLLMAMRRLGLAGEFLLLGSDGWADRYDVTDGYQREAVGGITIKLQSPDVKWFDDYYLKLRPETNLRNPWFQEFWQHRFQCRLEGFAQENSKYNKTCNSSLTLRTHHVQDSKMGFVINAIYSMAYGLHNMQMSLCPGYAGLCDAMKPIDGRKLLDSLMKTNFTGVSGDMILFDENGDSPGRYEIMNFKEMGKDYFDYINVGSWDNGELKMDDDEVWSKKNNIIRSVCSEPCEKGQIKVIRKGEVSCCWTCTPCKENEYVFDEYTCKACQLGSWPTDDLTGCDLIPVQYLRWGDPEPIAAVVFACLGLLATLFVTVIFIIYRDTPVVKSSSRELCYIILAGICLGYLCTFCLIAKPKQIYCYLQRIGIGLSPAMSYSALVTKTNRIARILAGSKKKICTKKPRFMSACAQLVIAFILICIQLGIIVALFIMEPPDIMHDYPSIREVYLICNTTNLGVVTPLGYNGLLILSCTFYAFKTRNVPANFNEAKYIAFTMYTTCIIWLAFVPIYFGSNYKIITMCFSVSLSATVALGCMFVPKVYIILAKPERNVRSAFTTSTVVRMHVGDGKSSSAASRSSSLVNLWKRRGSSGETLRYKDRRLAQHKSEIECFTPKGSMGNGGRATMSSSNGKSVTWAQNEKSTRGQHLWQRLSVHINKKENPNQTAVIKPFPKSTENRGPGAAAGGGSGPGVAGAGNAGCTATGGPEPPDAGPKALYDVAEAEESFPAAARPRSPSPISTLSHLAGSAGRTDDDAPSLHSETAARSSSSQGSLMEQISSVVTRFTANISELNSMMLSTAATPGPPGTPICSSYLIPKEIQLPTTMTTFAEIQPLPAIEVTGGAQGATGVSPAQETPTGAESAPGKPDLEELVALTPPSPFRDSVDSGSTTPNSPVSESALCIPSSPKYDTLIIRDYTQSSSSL

As usually defined, the Ki is the equilibrium dissociation constant of an inhibitor or competing ligand from its target. The term EC50 denotes the concentration that produces a half-maximal response. Consider `N#Cc1cc(C(=O)Nc2cc(-c3ccccc3)nn2-c2ccccc2Cl)ccc1-c1cccc2ccccc12`, for which the Activity in test [1] is 50.2%. Further, the Ki in test [2] was more than 10000 nM. The EC50 in test [3] is 2170 nM.
Consider `N#Cc1cc(C(=O)Nc2cc(-c3ccccc3)nn2-c2ccccc2Cl)ccc1-c1cccc(F)c1`, for which the affinity in test [2] corresponds to a Ki of 2060 nM. Besides, in test [3], the EC50 is more than 30000 nM.
Broadly, the IC50 is the concentration at which inhibition is half-maximal. Consider `Cc1ccc(NC(=O)c2cc(F)cc(C#N)c2)nc1`, for which the affinity in test [2] corresponds to a Ki of 2830 nM. In test [4], the IC50 was determined as 4170 nM.
Take `N#Cc1cc(C(=O)Nc2cc(-c3ccccc3)nn2-c2ccccc2Cl)ccc1-c1ccccc1`: in test [1], the Activity is 61.8%. In test [2], this compound returned a Ki of 37 nM. For the same compound, the EC50 in test [3] was 4140 nM.
As to `O=C(Nc1cc(-c2ccccc2)nn1-c1ccccc1Cl)c1cc(-c2cc(F)cc(F)c2)ccn1`, the Activity in test [1] was 67.6%. In test [2], this compound returned an inhibition constant Ki of 344 nM. The EC50 in test [3] is 646 nM.
For the compound `CCc1cccc(NC(=O)c2cc(F)cc(C#N)c2)n1`, affinity in test [2] was put at a Ki of 762 nM. For the same compound, in test [4], the 50% inhibitory concentration (IC50) was determined as 169 nM.
For `CCCc1cccc(NC(=O)c2cc(F)cc(C#N)c2)n1`, in that order: 325 nM and 165 nM.
In test [2], `CCCCc1cccc(NC(=O)c2cc(F)cc(C#N)c2)n1` gave a Ki of 1050 nM. The IC50 in test [4] came to 1550 nM.
Regarding `N#Cc1cc(C(=O)Nc2cc(-c3ccccc3)nn2-c2ccccc2Cl)ccc1-c1ccc(F)cc1`, the Activity in test [1] stood at 68%. In test [2], this compound registered a Ki of 23 nM. Besides, the EC50 in test [3] is 2430 nM.
